Drawing on ChEMBL document CHEMBL4819027, “Design, synthesis and biological evaluation of novel 2-(4-(1H-indazol-6-yl)-1H-pyrazol-1-yl)acetamide derivatives as potent VEGFR-2 inhibitors” (Eur J Med Chem, 2021), this text covers IC50 for 25 molecules.

One test relates to GES1. The test can be described thus: Cytotoxicity against human GES-1 cells assessed as inhibition of cell growth incubated for 72 hrs by MTT assay. Conditions: GES1, 72 h. The class given is cell-based. In short, it runs like this: (§1)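 Log-phase cells were seeded at 5 × 10³ per well and attached 24 h. HT-29 and GES-1 were grown in DMEM-based medium, A549/HepG2/HGC-27 in RPMI-1640, HUVEC in ECM with ECGS; all media had 10% FBS. Cells were exposed to graded compound concentrations for 72 h at 37 °C. MTT (5 mg/mL stock) was added for 4 h, formazan dissolved in DMSO, and A490 read. IC50 was obtained by nonlinear sigmoidal regression; mean ± S.E. of three experiments.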

Test [1] concerns the target Vascular endothelial growth factor receptor 2 (Homo sapiens, UniProt P35968). The test can be described thus: Inhibition of VEGFR2 (unknown origin) incubated for 10 mins followed by kinase substrate addition and measured after 30 mins by caliper mobility shift assay.
Another test has as its system HepG2. The test can be described thus: Antiproliferative activity against human HepG2 cells assessed as cell growth inhibition after 72 hrs by MTT assay. The class given is functional, cell-based. Conditions: HepG2, 72 h. Put shortly: as §1
A further test has as its system HGC-27. Description: Antiproliferative activity against human HGC-27 cells assessed as cell growth inhibition after 72 hrs by MTT assay. The conditions noted are these: HGC-27, 72 h. The class given is functional, cell-based. Put shortly: as §1
A further test concerns A549. Description: Antiproliferative activity against human A549 cells assessed as cell growth inhibition after 72 hrs by MTT assay. The conditions noted are these: A549, 72 h. It counts as functional, cell-based. In short, it runs like this: as §1
The next test deals with HT-29. Description: Antiproliferative activity against human HT-29 cells assessed as cell growth inhibition after 72 hrs by MTT assay. It counts as functional, cell-based. The conditions noted are these: HT-29, 72 h. Put shortly: as §1
The test system of a further test is HUVEC. Description: Cytotoxicity against human HUVEC cells assessed as inhibition of cell growth incubated for 72 hrs by MTT assay. The class given is cell-based. Put shortly:
as §1

The structures appear in SMILES notation.

Chain of Vascular endothelial growth factor receptor 2 (P35968 whole entry): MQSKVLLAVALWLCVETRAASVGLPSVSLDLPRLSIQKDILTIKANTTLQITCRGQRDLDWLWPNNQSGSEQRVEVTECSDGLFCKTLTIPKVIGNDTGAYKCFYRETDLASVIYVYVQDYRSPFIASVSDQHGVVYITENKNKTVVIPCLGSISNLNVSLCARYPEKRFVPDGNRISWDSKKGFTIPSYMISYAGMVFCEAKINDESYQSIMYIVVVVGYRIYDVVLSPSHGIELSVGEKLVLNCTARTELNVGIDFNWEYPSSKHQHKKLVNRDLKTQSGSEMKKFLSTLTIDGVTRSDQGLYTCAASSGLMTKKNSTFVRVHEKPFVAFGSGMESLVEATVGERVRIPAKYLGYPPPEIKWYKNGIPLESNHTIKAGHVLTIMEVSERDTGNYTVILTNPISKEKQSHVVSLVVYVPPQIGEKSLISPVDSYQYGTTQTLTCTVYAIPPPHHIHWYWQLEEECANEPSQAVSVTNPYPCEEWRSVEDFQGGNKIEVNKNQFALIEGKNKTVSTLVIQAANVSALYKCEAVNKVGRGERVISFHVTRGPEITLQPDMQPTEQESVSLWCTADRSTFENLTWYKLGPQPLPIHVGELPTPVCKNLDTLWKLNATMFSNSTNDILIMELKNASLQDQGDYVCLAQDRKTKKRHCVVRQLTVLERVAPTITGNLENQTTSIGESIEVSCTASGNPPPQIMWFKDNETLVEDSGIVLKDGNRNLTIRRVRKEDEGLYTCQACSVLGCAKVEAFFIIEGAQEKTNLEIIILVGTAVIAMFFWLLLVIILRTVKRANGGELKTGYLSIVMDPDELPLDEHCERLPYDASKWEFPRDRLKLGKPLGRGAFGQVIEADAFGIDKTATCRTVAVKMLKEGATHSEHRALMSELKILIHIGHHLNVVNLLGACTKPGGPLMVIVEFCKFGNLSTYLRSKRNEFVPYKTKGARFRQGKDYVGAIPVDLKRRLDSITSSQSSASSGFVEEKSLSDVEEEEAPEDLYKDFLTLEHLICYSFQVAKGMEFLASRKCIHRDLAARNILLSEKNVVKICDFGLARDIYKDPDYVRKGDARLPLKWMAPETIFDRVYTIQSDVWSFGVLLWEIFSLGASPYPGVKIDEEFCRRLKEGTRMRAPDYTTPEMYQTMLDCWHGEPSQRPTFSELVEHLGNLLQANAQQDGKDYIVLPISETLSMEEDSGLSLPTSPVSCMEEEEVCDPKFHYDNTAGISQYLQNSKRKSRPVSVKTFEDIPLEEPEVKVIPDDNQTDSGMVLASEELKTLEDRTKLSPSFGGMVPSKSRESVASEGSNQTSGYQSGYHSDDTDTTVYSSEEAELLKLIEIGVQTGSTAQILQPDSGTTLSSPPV

For the molecule `Nc1n[nH]c2cc(-c3cnn(CC(=O)Nc4cc(C(F)(F)F)ccc4F)c3)ccc12`, the IC50 in the test with GES1 was determined as 7.64 µM; in test [1] it was 0.022 µM; with HepG2, 13.3 µM; in the test with HGC-27 it was 15.5 µM; in the test on A549 it was 20.5 µM; in the test on HT-29, 7.83 µM. Besides, the IC50 with HUVEC was 23.9 µM.
Take `Nc1n[nH]c2cc(-c3cnn(CC(=O)Nc4cccc(C(F)(F)F)c4)c3)ccc12`: the IC50 in the test with GES1 is 22.3 µM; in test [1], 0.0074 µM; in the test on HepG2 it was 11.5 µM; in the test on HGC-27, 10.2 µM; with A549, 19.5 µM; in the test with HT-29 it was 3.97 µM. In addition, the IC50 in the test with HUVEC came out at 7.25 µM.
With `Cc1ccc(NC(=O)Cc2ccc(-c3ccc4c(NC(=O)C5CC5)n[nH]c4c3)s2)cc1C(F)(F)F`, the IC50 with GES1 amounted to 13.9 µM; in test [1], 0.012 µM; in the test on HepG2, 38.1 µM; in the test with HGC-27 it was 3.09 µM; in the test on A549, 0.96 µM; in the test on HT-29, 8.09 µM. The IC50 with HUVEC worked out at 5.62 µM.
For `O=C(Cn1cc(-c2ccc3c(Nc4cccnc4)n[nH]c3c2)cn1)Nc1ccc(Cl)c(C(F)(F)F)c1`, the IC50 with GES1 was 12.8 µM; in test [1] it was 0.892 µM; with HepG2, 5.63 µM; in the test with HGC-27, 3.65 µM; in the test on A549 it was 7.96 µM; with HT-29 it was 5.21 µM. Further, in the test with HUVEC, the IC50 was found to be 8.04 µM.
On to `Cc1ccc(NC(=O)Cn2cc(-c3ccc4c(NC(=O)C5CC5)n[nH]c4c3)cn2)cc1C(F)(F)F`, for which the IC50 with GES1 is 4.24 µM; in test [1], 0.0014 µM; in the test on HepG2, 2.51 µM; in the test on HGC-27, 0.63 µM; in the test on A549, 2.16 µM; in the test with HT-29, 1.01 µM. The IC50 in the test on HUVEC was found to be 0.95 µM.
Regarding `Cc1ccc(NC(=O)Cc2ccc(-c3ccc4c(NC(=O)C5CC5)n[nH]c4c3)cc2)cc1C(F)(F)F`, the half-inhibitory concentration (IC50) with GES1 is more than 100 µM; in the test on HepG2 it was more than 50 µM; in the test with HGC-27, 33.7 µM; with A549, 45.1 µM; in the test with HT-29, 44.7 µM; with HUVEC it was more than 100 µM.
For the molecule `Cc1ccc(NC(=O)Cn2cc(-c3ccc4c(NC(=O)C(C)C)n[nH]c4c3)cn2)cc1C(F)(F)F`, the IC50 in the test on GES1 was more than 100 µM; in test [1], 0.028 µM; in the test on HepG2 it was 13.7 µM; in the test with HGC-27, 0.39 µM; with A549, 2.48 µM; in the test on HT-29, 0.48 µM. The IC50 in the test on HUVEC stood at 2.43 µM.
Regarding `Cc1ccc(NC(=O)Cn2nc(C)c(-c3ccc4c(NC(=O)C5CC5)n[nH]c4c3)c2C)cc1C(F)(F)F`, the IC50 worked out at 11.9 µM with GES1; 0.307 µM in test [1]; 27.4 µM in the test with HepG2; 2.79 µM in the test with HGC-27; 1.81 µM in the test with A549; 14.7 µM in the test with HT-29. Moreover, the IC50 in the test with HUVEC worked out at 6.62 µM.
As to `Cc1ccc(NC(=O)Cn2cc(-c3ccc4c(NC(=O)c5cccnc5)n[nH]c4c3)cn2)cc1C(F)(F)F`, the IC50 in the test with GES1 is 8.46 µM; in test [1], 0.0023 µM; with HepG2 it was 9.08 µM; in the test on HGC-27 it was 1.17 µM; with A549, 5.34 µM; in the test on HT-29, 7.78 µM. For the same molecule, the IC50 in the test with HUVEC was determined as 1.75 µM.
As to `Cc1ccc(NC(=O)Cn2cc(-c3ccc4c(NC(=O)C5CC5)n[nH]c4c3)nn2)cc1C(F)(F)F`, the IC50 in the test with GES1 is more than 100 µM; in the test on HepG2, more than 50 µM; with HGC-27 it was more than 50 µM; in the test with A549, more than 50 µM; in the test on HT-29, more than 50 µM; with HUVEC it was less than 1 µM.
`Cc1ccc(NC(=O)Cn2cc(-c3ccc4c(NC(=O)c5cnn(C)c5)n[nH]c4c3)cn2)cc1C(F)(F)F`: the IC50 in the test with GES1 was found to be 1.67 µM; in test [1], 0.00073 µM; in the test on HepG2 it was 2.61 µM; in the test on HGC-27 it was 0.021 µM; with A549, 3.86 µM; with HT-29, 4.92 µM. Further, the IC50 with HUVEC amounted to 4.41 µM.
Regarding `Cc1ccc(NC(=O)Cc2cccc(-c3ccc4c(NC(=O)C5CC5)n[nH]c4c3)c2)cc1C(F)(F)F`, the IC50 with GES1 is 48.5 µM; with HepG2, 25.5 µM; with HGC-27, 15.6 µM; in the test with A549, 20.9 µM; in the test with HT-29 it was more than 50 µM; in the test with HUVEC, more than 50 µM.
Consider `Cc1ccc(NC(=O)Cn2cc(-c3ccc4c(NCC5CC5)n[nH]c4c3)cn2)cc1C(F)(F)F`, for which the IC50 came out at 12 µM in the test with GES1; 0.06 µM in test [1]; 22.3 µM in the test with HepG2; 1.22 µM with HGC-27; 9.88 µM with A549; 11 µM in the test with HT-29. Further, the IC50 in the test on HUVEC was determined as 17.9 µM.
Regarding `Cn1cc(Nc2n[nH]c3cc(-c4cnn(CC(=O)Nc5ccc(Cl)c(C(F)(F)F)c5)c4)ccc23)cn1`, the IC50 in the test with GES1 was found to be 13.3 µM; in test [1] it was 0.22 µM; with HepG2, 10.4 µM; with HGC-27 it was 12.5 µM; in the test with A549, 12.1 µM; in the test with HT-29, 9.17 µM. Moreover, the IC50 in the test with HUVEC is 4.03 µM.
As for `Nc1n[nH]c2cc(-c3cnn(CC(=O)Nc4ccc(Cl)c(C(F)(F)F)c4)c3)ccc12`, the IC50 was determined as 12 µM with GES1; 0.012 µM in test [1]; 7.71 µM in the test with HepG2; 7.68 µM in the test with HGC-27; 12.5 µM in the test on A549; 3.57 µM in the test on HT-29. Besides, the IC50 in the test with HUVEC turned out to be 6.84 µM.
As for `O=C(Cn1cc(-c2ccc3c(NC(=O)C4CC4)n[nH]c3c2)cn1)Nc1ccc(Cl)c(C(F)(F)F)c1`, the half-maximal inhibitory concentration (IC50) with GES1 was determined as 29.8 µM; in test [1], 0.014 µM; with HepG2 it was 6.03 µM; in the test on HGC-27, 1.05 µM; with A549, 8.55 µM; in the test with HT-29, 1.37 µM. Further, the IC50 with HUVEC came to 1.07 µM.
Turning to `CCNc1n[nH]c2cc(-c3cnn(CC(=O)Nc4ccc(C)c(C(F)(F)F)c4)c3)ccc12`, the IC50 stood at 1.9 µM with GES1; 0.038 µM in test [1]; 15.1 µM in the test with HepG2; 1.19 µM in the test on HGC-27; 8.48 µM in the test on A549; 8.32 µM in the test with HT-29. Further, in the test with HUVEC, the IC50 was more than 50 µM.
`CNS(=O)(=O)c1cc(Nc2n[nH]c3cc(-c4cnn(CC(=O)Nc5ccc(Cl)c(C(F)(F)F)c5)c4)ccc23)ccc1C`: the IC50 was found to be 3.37 µM with GES1; 0.407 µM in test [1]; 3.83 µM in the test on HepG2; 0.39 µM in the test on HGC-27; 1.37 µM with A549; 3.27 µM in the test with HT-29. In addition, the IC50 in the test on HUVEC came out at 1.45 µM.
With `Cc1ccc(NC(=O)Cn2cc(-c3ccc4c(N)n[nH]c4c3)cn2)cc1C(F)(F)F`, the IC50 in the test with GES1 came out at 6.96 µM; in test [1], 0.0027 µM; in the test on HepG2, 4.18 µM; with HGC-27, 4.98 µM; in the test with A549, 7.09 µM; in the test on HT-29, 1.54 µM. Moreover, the IC50 in the test on HUVEC was 5.24 µM.
For the molecule `O=C(Cn1cc(-c2ccc3c(NC(=O)C4CC4)n[nH]c3c2)cn1)Nc1cc(C(F)(F)F)ccc1F`, the 50% inhibitory concentration (IC50) came to 25 µM in the test on GES1; 0.012 µM in test [1]; 5.61 µM in the test on HepG2; 3.73 µM with HGC-27; 8.82 µM with A549; 5.06 µM in the test on HT-29. Moreover, in the test with HUVEC, the IC50 was determined as 5.26 µM.
As for `Cc1ccc(NC(=O)Cn2cc(-c3ccc4c(NC(=O)C5CCN(C)CC5)n[nH]c4c3)cn2)cc1C(F)(F)F`, the IC50 with GES1 was determined as 5.31 µM; in test [1] it was 0.011 µM; with HepG2, 15.3 µM; in the test on HGC-27, 0.16 µM; in the test with A549 it was 5.28 µM; in the test with HT-29 it was 1.79 µM. In addition, in the test with HUVEC, the IC50 stood at 53.9 µM.
As to `Cn1cc2ccc(Nc3n[nH]c4cc(-c5cnn(CC(=O)Nc6ccc(Cl)c(C(F)(F)F)c6)c5)ccc34)cc2n1`, the IC50 is 10 µM with GES1; 0.249 µM in test [1]; 4.32 µM in the test with HepG2; 5.03 µM with HGC-27; 4.72 µM in the test with A549; 6.11 µM with HT-29. The IC50 in the test with HUVEC is 6.4 µM.
For the molecule `Cc1ccc(NC(=O)Cn2cc(-c3ccc4c(NC(=O)C5CCCC5)n[nH]c4c3)cn2)cc1C(F)(F)F`, the IC50 came out at 0.75 µM with GES1; 0.015 µM in test [1]; 8.34 µM in the test on HepG2; 0.5 µM in the test on HGC-27; 1.58 µM with A549; 0.19 µM in the test with HT-29. Moreover, the IC50 in the test with HUVEC is 1.49 µM.
Regarding `CS(=O)(=O)Cc1cccc(Nc2n[nH]c3cc(-c4cnn(CC(=O)Nc5ccc(Cl)c(C(F)(F)F)c5)c4)ccc23)c1`, the IC50 with GES1 came out at 17.7 µM; in test [1], 0.143 µM; in the test with HepG2 it was 6.54 µM; in the test with HGC-27, 1.26 µM; in the test with A549, 7.17 µM; with HT-29, 3.69 µM. Moreover, the IC50 in the test with HUVEC came to 7.22 µM.
On to `Cc1ccc(NC(=O)Cn2cc(-c3ccc4c(NC(=O)C5CC5)n[nH]c4c3)c(C)n2)cc1C(F)(F)F`, for which the IC50 in the test on GES1 is 3.09 µM; in test [1], 0.027 µM; with HepG2, 20.4 µM; in the test with HGC-27 it was 0.65 µM; in the test with A549, 1.65 µM; with HT-29 it was 7.03 µM. In the test on HUVEC, the IC50 came to 4.92 µM.
